Data on three molecules can be found in PMC7904387 (Nature chemical biology, 2020).

For experiment [1], the target named is T1, UBE1 (Homo sapiens, UniProt P22314).
T1 sequence (P22314 1-1058): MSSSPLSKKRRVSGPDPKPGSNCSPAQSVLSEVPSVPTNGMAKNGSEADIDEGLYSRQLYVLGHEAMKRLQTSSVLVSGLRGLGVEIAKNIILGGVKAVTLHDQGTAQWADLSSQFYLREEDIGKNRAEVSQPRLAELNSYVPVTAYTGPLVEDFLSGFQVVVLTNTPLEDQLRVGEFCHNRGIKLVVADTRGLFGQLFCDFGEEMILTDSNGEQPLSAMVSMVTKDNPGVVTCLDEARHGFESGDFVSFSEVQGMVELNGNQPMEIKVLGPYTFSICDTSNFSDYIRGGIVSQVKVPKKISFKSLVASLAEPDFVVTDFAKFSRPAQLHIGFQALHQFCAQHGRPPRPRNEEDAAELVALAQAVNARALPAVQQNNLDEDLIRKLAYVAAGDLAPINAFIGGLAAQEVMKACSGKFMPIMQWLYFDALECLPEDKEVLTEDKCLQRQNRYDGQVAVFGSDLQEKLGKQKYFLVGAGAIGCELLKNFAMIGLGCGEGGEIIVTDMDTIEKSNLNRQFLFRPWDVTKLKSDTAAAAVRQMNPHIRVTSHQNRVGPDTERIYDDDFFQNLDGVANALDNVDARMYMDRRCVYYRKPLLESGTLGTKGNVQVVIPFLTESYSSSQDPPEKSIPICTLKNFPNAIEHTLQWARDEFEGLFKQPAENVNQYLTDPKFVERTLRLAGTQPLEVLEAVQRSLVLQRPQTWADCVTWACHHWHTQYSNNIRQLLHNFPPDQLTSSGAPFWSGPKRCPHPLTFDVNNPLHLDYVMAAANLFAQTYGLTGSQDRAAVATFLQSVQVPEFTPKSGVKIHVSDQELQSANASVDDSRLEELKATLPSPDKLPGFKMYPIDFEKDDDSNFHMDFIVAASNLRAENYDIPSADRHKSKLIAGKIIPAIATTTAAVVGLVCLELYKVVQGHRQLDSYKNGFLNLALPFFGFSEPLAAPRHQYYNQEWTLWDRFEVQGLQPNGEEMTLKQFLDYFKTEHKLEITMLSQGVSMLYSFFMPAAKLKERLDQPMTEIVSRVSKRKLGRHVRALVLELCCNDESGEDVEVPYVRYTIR
The experiment in a line: HXMS, deuterium exchange into peptide with and without UBE1. It counts as binding. The following applies: incubation with UBE1, 10 sec labeling. In outline: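 Labelling was by 18-fold dilution into D2O buffer (pD 8) for 10 sec, quenched with guanidinium chloride/formic acid (pH 2), then LC-MS. Uptake was not back-exchange corrected. Difference = with UBE1 minus peptide alone; ≥2 biological replicates.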

For the next experiment, the system named is advanced solid tumors. As to conditions: cited from earlier work.
Experiment [2] addresses T1, UBE1. The experiment in a line: Streptavidin capture. As to conditions: UBE1 10 pmol, biotinylated peptide 5 nmol. The format is binding. In outline:
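Recombinant human UBE1 (10 pmol) was incubated with C-terminally biotinylated peptide (5 nmol) or 0.5% DMSO for 1.5 h at 4°C in 50 mM NaCl, 20 mM HEPES pH 7.4, 5 mM DTT. Streptavidin agarose was added for another 1.5 h at 4°C. Beads were washed three times in NP-40 buffer and heat-eluted (70°C, 10 min). Read-out was SDS-PAGE with silver stain.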

Non-standard residues stand in square brackets, D forms with d. Residues, ends and D or L forms follow the SMILES beside them. Nle = CCCC[C@H](N)C(=O)O

Consider `CCCC[C@H](NC(C)=O)C(=O)N[C@@H](CO)C(=O)N[C@H](C(=O)N1CCC[C@H]1C(=O)N[C@@H](C)C(=O)N[C@@H](CCCNC(=N)N)C(=O)N[C@@H](CCCNC(=N)N)C(=O)N[C@@H](CCCNC(=N)N)C(=O)N[C@@H](CC(C)C)C(=O)N[C@@H](CCCC)C(=O)N[C@@H](CCCNC(=N)N)C(=O)N[C@@H](CC(=O)O)C(=O)N[C@@H](Cc1ccccc1)C(=O)N[C@@H](CCCCN)C(=O)N[C@@H](CCCNC(=N)N)C(=O)N[C@@H](CC(C)C)C(=O)N[C@@H](CCC(N)=O)C(N)=O)[C@@H](C)O` [UBE2A] (Ac-[Nle]STPARRRL[Nle]RDFKRLQ-NH2), for which the “effect of UBE1 on deuterium exchange of the peptide, in words” value on UBE1 [1] is “no meaningful effect”.

As to `NS(=O)(=O)OC[C@H]1C[C@@H](Nc2ccnc3cc(-c4cccc(SC(F)(F)F)c4)nn23)[C@H](O)[C@@H]1O` [TAK-243], the “stable disease, patients” value in the experiment with advanced solid tumors (11 patients of twenty evaluable) is on record as 55%. Moreover, in the experiment with advanced solid tumors (one of twenty evaluable patients), the “partial response, evaluable patients” value is listed as 5%.

Regarding “BSTP8RRRLBRXFKRLQLys(biotin) (sidechain bridge or staple) [C-terminally biotinylated SAH-UBE2A]”, the “binding to recombinant UBE1 by streptavidin pull-down and silver stain, in words” value on UBE1 [2] is “directly and robustly binds”.
